Sampled rows, rich in hits. Any-hit rate of the full collection: about 1.7%.
CAL PDZ FP-1 – untagged CAL PDZ binding inhibitors, primary screen, biochemical, fluorescence polarization, HTS; Golgi-associated PDZ and coiled-coil motif-containing protein (Homo sapiens), Q9HD26; AID 602252, 2012; actives 0.92% (n = 300,000); purified CAL PDZ, TMR-peptide fluorescence polarization, 1 h; inhibition, % at 24.9 µM;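 active = mean inhibition of at least 30% with at least half of replicates also reaching 30%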
C-LANA FP – inhibitors of KSHV C-LANA binding to DNA, primary screen, biochemical, fluorescence polarization, FAM-LBS DNA, MBP-C-LANA, single point. inhibition, % at 9 µM. actives 0.078% (n = 340,000). AID 504423, 2011;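 active = highest replicate inhibition at or above 60% at 9 µM, even if other replicates fall short; inactive = all replicates below 60% inhibition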
CAL PDZ FP-2 – CAL PDZ peptide-binding inhibitors, primary screen, biochemical, fluorescence polarization, Cer-tagged CAL PDZ, HTS | Golgi-associated PDZ and coiled-coil motif-containing protein (Homo sapiens), Q9HD26 | purified CAL PDZ, TMR-peptide fluorescence polarization, 1 h | inhibition, % at 20 µM | actives 0.02% (n = 330,000);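 active = highest replicate inhibition of at least 40%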
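System: tagged CAL PDZ domain. Schedule: 1 h room-temperature incubation prior to read. Signal: fluorescence polarization (mP). Measure: percent inhibition from loss of millipolarization.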
A3G deaminase – APOBEC3G DNA deaminase inhibitors, primary screen, biochemical, fluorescence, single-stranded DNA substrate, uHTS | DNA dC->dU-editing enzyme APOBEC-3G (Homo sapiens), Q9HC16 | recombinant A3G, ssDNA deamination FAM/TAMRA fluorescence | inhibition, % at 20 µM | actives 0.28% (n = 330,000) | AID 493012, 2011;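 active = inhibition of at least 40% at 20 µM, with no more than 30% in the related APOBEC3A deaminase screen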
Target sequence (Q9HC16 whole entry, looked up): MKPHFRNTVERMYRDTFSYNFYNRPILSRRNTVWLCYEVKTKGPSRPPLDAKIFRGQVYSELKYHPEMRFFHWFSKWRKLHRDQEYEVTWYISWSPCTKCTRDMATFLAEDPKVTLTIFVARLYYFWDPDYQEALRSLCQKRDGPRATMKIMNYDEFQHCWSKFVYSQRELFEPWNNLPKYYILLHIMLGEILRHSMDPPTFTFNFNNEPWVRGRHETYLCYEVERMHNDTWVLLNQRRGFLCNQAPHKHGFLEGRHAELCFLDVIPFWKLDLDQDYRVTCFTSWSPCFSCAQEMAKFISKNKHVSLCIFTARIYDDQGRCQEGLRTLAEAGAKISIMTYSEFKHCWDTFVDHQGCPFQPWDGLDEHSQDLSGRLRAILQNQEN
Keap1-Nrf2 PPI – Keap1-Nrf2 protein-protein interaction inhibitors, primary screen, biochemical, fluorescence polarization, single point | actives 0.15% (n = 340,000) | AID 504523, 2011 | inhibition, % at 9.4 µM | Keap1 Kelch-Nrf2 peptide fluorescence polarization, 1536-well; in the data active = inhibition above about 12%;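 note: human Keap1 Kelch domain with fluorescein labeled Nrf2 9mer peptide probe; higher means more block of Keap1 binding to Nrf2 peptide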
APOBEC3A inh – APOBEC3A ssDNA deaminase inhibitors, primary screen, selectivity assay for APOBEC3G inhibitor project, biochemical, FAM/TAMRA oligo cleavage fluorescence | DNA dC->dU-editing enzyme APOBEC-3A (Homo sapiens), P31941 | recombinant A3A, FAM/TAMRA ssDNA deamination fluorescence | inhibition, % at 20 µM | actives 0.41% (n = 330,000) | AID 493011, 2011;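 active = at least 40% inhibition at 20 µM here, with at most 30% in a related deaminase screen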
Target sequence (P31941 whole entry, looked up): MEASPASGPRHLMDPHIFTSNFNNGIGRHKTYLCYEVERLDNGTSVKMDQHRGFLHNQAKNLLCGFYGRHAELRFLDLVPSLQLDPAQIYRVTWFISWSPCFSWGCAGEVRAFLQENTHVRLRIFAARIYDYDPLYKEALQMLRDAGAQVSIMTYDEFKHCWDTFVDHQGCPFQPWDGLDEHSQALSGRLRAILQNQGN
APOBEC3A confirm – APOBEC3A deaminase inhibitors, retest, confirmation, selectivity assay for APOBEC3G inhibitor project, biochemical, single concentration, fluorescence readout | shares compounds with APOBEC3A inh | recombinant A3A, ssDNA deaminase UDG fluorescence assay | inhibition, % at 20 µM | actives 63% (n = 1,400) | AID 493151, 2011;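 active = inhibition reaching a set limit, 80% of the first screen's cutoff, at 20 µM in any replicate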
UDG A3A counter – E. coli UDG inhibitors, confirmation, counter-screen for APOBEC3A inhibitor project, biochemical, single concentration, fluorescence, FAM/TAMRA oligo | UDG counterscreen, FAM/TAMRA uracil oligo fluorescence | 1,000 tested, under 10 active | inhibition, % at 20 µM | shares compounds with APOBEC3A inh; call rule not given here
Large screens that a line does not name were inactive (follow-up assays come after a bar, where shown).

Cc1ccc(Cl)cc1N1CCN(S(=O)(=O)c2ccc(-c3ccc(=O)[nH]n3)o2)CC1	none
COc1ccc2oc(C(=O)OCC(=O)Nc3ccc(NC(C)=O)cc3)c(C)c2c1	APOBEC3A inh 46.6 | APOBEC3A confirm inactive
O=C1c2ccsc2SCCN1Cc1ccc(Cl)cc1	none
O=C(NCC(c1ccco1)N1CCOCC1)c1c(F)cccc1F (centres undefined)	APOBEC3A inh 43.1 | APOBEC3A confirm inactive | UDG A3A counter inactive
O=C(CCNC(=O)c1ccc([N+](=O)[O-])cc1)NC1CCCc2ccccc21 (centres undefined)	none
NC(=O)Nc1ccccc1C(=O)N1CCC(O)(c2ccc(Cl)cc2)CC1	none
Cc1cccc(N2CCN(C(=O)Cn3nc(C)n4cccc4c3=O)CC2C)c1 (centres undefined)	none (no result: CAL PDZ FP-1)
COC(=O)c1ccc(NCC(=O)Nc2cc(C)cc(C)c2)cc1	APOBEC3A inh 50.1 | APOBEC3A confirm inactive
Cc1ccc(C(C)NC(=O)COC(=O)C2=COCCO2)cc1C (centres undefined)	none
COc1ccc(NC(=O)c2ccc(OCC3CCCO3)cc2)cc1OC (centres undefined)	APOBEC3A inh 50 (no result: CAL PDZ FP-1) | APOBEC3A confirm 36 | UDG A3A counter inactive
O=C(NCC1CCCCC1)c1cccc(Br)c1	none
CCC(Sc1nc(C)cc(C)n1)C(=O)Nc1nccs1 (centres undefined)	none
Cc1ccc(CSC2=NCCN2C(=O)c2ccc(S(=O)(=O)N(C)C)cc2)cc1	none
Cc1oc(-c2ccc(Cl)cc2)nc1CS(=O)CC(=O)NCc1ccccc1 (centres undefined)	none
CCOC(=O)C1=C(C)N=C2SCCC(=O)N2C1c1cc(Br)ccc1OC (centres undefined)	APOBEC3A inh 40.4 | APOBEC3A confirm inactive | UDG A3A counter inactive
CCN(CC(=O)Nc1ccc(NC(C)=O)cc1)C(=O)/C=C/c1cn(-c2ccccc2)nc1-c1cccs1	APOBEC3A inh 44.9 | APOBEC3A confirm inactive
O=C(CCN1C(=O)COc2ccccc21)NCc1ccco1	APOBEC3A inh 63.5 | APOBEC3A confirm inactive | UDG A3A counter inactive
C[N+]1(C)CCC(=C2c3ccccc3CC(=O)c3sccc32)CC1	APOBEC3A inh 52.2 | APOBEC3A confirm 53.2
CSc1nc2sc3c(c2c(=O)n1C1CCCCC1)CCN(C)C3	APOBEC3A inh 47 | APOBEC3A confirm inactive
CN(C)S(=O)(=O)c1cccc(C(=O)NC2CCCc3ccccc32)c1 (centres undefined)	none
COc1ccc(N(CC(=O)N2CCCCCC2)S(C)(=O)=O)cc1Cl	none
CN(CC(=O)Nc1cccc(Cl)c1)S(=O)(=O)c1ccc2c(c1)n(C)c(=O)c(=O)n2C	none
Cc1cccc(S(=O)(=O)NNC(=O)Cc2cccn2C)c1	APOBEC3A inh 58 | APOBEC3A confirm inactive | UDG A3A counter inactive
CCC[N+]1(CC#CC2(O)CCCCC2)CCOCC1	APOBEC3A inh 74.0 | APOBEC3A confirm 82.3 | UDG A3A counter inactive
O=C(CNc1ccccc1N1CCCC1=O)Nc1cc(C(F)(F)F)ccc1-n1cncn1	none
CCN1CCN(c2ccc(S(=O)(=O)N3CCOCC3)cc2NC(=O)/C=C/c2ccc([N+](=O)[O-])cc2)CC1	APOBEC3A inh 43 | APOBEC3A confirm 48 | UDG A3A counter inactive
Cc1ccoc1C(=O)NCc1occc1C(=O)O	none | APOBEC3A confirm inactive
CCN(CC(=O)Nc1ccc(NC(C)=O)cc1)C(=O)/C=C/c1ccccc1	none
Cc1cc(C(F)(F)F)nn1Cc1n[nH]c(=S)n1-c1ccc(F)cc1	none
CNS(=O)(=O)c1cc(C(=O)O)ccc1OC	none (no result: CAL PDZ FP-2)
COc1ccccc1CNC(=O)CSCc1cnn(-c2ccccc2)c1-n1cccc1	none
Clc1ccccc1-c1nnc(-c2ccc3c(c2)OCO3)o1	none (no result: CAL PDZ FP-1)
COC(=O)c1cccc(N2C(=O)c3ccccc3S2(=O)=O)c1	APOBEC3A inh 40.3 | APOBEC3A confirm inactive
COC(=O)c1ccc(NC(=O)CSc2ccccn2)cc1	APOBEC3A inh 54.7 | APOBEC3A confirm inactive
CN(C)c1ccc(O)c2c1CC1CC3C(N(C)C)C(=O)C(C(N)=O)=C(O)[C@@]3(O)C(=O)C1=C2O (some centres undefined)	APOBEC3A inh 40 | APOBEC3A confirm inactive | UDG A3A counter inactive
CN1CCN(S(=O)(=O)c2cccc(C(=O)Nc3cc(Cl)ccc3N3CCOCC3)c2)CC1	APOBEC3A inh 51 | APOBEC3A confirm 31 | UDG A3A counter inactive
CCc1noc(C)c1C(=O)Nc1cc(S(=O)(=O)N2CCOCC2)ccc1N1CCN(CC)CC1	APOBEC3A inh 48 (no result: CAL PDZ FP-1) | APOBEC3A confirm 60 | UDG A3A counter inactive
O=C(CN1C(=O)NC2(CCCCC2)C1=O)N1CCN(c2ncccn2)CC1	none
CC1CCN(c2oc(-c3ccco3)nc2S(=O)(=O)c2ccccc2)CC1	none (no result: CAL PDZ FP-1)

Bioassay records: PubChem BioAssay, several laboratories
